# Experimental data reported in ChEMBL document CHEMBL5705892, “MK-2206, an allosteric Akt inhibitor, enhances antitumor efficacy by standard chemotherapeutic agents or molecular targeted drugs in vitro and in vivo” (Mol Cancer Ther, 2010).
# Calls of active or inactive are those of the source. No cut-off for these calls is given here.
# Key:
# [1] = test system: NCI-H292; assay: Antiproliferative activity against human NCI-H292 cells assessed as reduction in cell proliferation measured after 72 hrs by celltiter-glo assay; assay type: functional, cell-based; conditions: NCI-H292, 72 h
# Summary of the method: (§1)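 Cells in RPMI 1640 with 10% heat-inactivated FBS at 37°C and 5% CO₂ were seeded at 2 to 3 × 10³ per well. […] Growth was read as cellular ATP by CellTiter-Glo.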
# [2] = test system: NCI-H23; assay: Antiproliferative activity against human NCI-H23 cells assessed as reduction in cell proliferation measured after 72 hrs by celltiter-glo assay; assay type: functional, cell-based; conditions: NCI-H23, 72 h; summary of the method: as §1
# [3] = test system: NCI-H358; assay: Synergistic antiproliferative activity against human NCI-H358 cells assessed as combination index at ED50 measured after 72 hrs in presence of erlotinib by celltiter-glo assay; assay type: functional
# [4] = test system: NCI-H1299; assay: Synergistic antiproliferative activity against human NCI-H1299 cells assessed as combination index at ED50 measured after 72 hrs in presence of erlotinib by celltiter-glo assay; assay type: functional
# [5] = test system: HCC70; assay: Synergistic antiproliferative activity against human HCC70 cells assessed as combination index at ED50 measured after 72 hrs in presence of lapatinib by celltiter-glo assay; assay type: functional
# Summary of the method: (§2)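 Cells grown in RPMI 1640 with 10% heat-inactivated FBS at 37°C, 5% CO₂. Seeded at 2 to 3 × 10³ per well; drugs added 24 h later. […] Viability read as cellular ATP by CellTiter-Glo. CI calculated by Chou–Talalay from median-effect plots at ED50, ED75 and ED90.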
# [6] = test system: HCC70; assay: Synergistic antiproliferative activity against human HCC70 cells assessed as combination index at ED90 measured after 72 hrs in presence of lapatinib by celltiter-glo assay; assay type: functional; summary of the method: as §2
# [7] = test system: MDA-MB-468; assay: Synergistic antiproliferative activity against human MDA-MB-468 cells assessed as combination index at ED90 measured after 72 hrs in presence of lapatinib by celltiter-glo assay; assay type: functional
# [8] = test system: NCI-H23; assay: Synergistic antiproliferative activity against human NCI-H23 cells assessed as fold change in erlotinib IC50 at 1 umol/L measured after 72 hrs in presence of erlotinib by celltiter-glo assay relative to erlotinib alone; assay type: functional; conditions: dose 1 µmol/L
# [9] = biological target: RAC-alpha serine/threonine-protein kinase (Homo sapiens) (UniProt P31749); assay: Inhibition of AKT in human A-431 cells assessed as reduction in AKT phosphorylation at S473 residue at 5 umol/L measured after 5 hrs by Western blot analysis; assay type: cell-based; conditions: dose 5.0 µmol/L
# Chain of RAC-alpha serine/threonine-protein kinase (Homo sapiens) (P31749 whole entry): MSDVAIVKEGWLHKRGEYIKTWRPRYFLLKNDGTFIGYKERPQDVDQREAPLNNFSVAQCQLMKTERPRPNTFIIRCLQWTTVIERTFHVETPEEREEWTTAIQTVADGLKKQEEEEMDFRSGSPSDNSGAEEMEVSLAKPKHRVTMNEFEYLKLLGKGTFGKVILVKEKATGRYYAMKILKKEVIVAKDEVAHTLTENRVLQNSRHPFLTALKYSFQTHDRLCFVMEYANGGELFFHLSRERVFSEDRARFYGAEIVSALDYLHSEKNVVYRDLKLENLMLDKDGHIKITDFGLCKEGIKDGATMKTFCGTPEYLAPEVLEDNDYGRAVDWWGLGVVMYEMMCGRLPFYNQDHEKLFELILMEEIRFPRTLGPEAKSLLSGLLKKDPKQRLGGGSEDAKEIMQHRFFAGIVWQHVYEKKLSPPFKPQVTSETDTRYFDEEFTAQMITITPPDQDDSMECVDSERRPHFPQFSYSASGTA
# Summary of the method: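 Cells were lysed in Tris-HCl pH 7.5, 150 mM NaCl, 1% Triton X-100 with protease and phosphatase inhibitors. Lysates were run on SDS-PAGE, transferred to nitrocellulose and probed with phospho-specific antibodies.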
# [10] = biological target: RAC-alpha serine/threonine-protein kinase (Homo sapiens) (UniProt P31749); assay: Inhibition of AKT in human HCC827 cells assessed as reduction in PRAS40 phosphorylation at T246 residue at 5 umol/L measured after 5 hrs in presence of erlotinib by Western blot analysis; assay type: cell-based; conditions: dose 5.0 µmol/L
# [11] = In vivo inhibition of ERK phosphorylation at T202/Y204 residues in human NCI-H292 cells xenografted mouse at 120 mg/kg, po administered as single dose measured after 12 hrs by Western blot analysis relative to control; assay type: functional
# [12] = test system: SK-OV-3; assay: Synergistic antiproliferative activity against lapatinib pretreated human SK-OV-3 cells assessed as combination index at ED50 measured after 72 hrs by celltiter-glo assay; assay type: functional
# [13] = test system: SK-BR-3; assay: Synergistic antiproliferative activity against human SK-BR-3 cells assessed as combination index at ED50 measured after 96 hrs in presence of lapatinib by celltiter-glo assay; assay type: functional
# [14] = test system: SK-OV-3; assay: Synergistic antiproliferative activity against human SK-OV-3 cells assessed as combination index at ED75 measured after 96 hrs in presence of lapatinib by celltiter-glo assay; assay type: functional
# [15] = test system: SK-BR-3; assay: Synergistic antiproliferative activity against human SK-BR-3 cells assessed as combination index at ED90 treated 24 hrs prior to lapatinib and measured after 72 hrs by celltiter-glo assay; assay type: functional; conditions: time 96 hrs
# [16] = test system: MDA-MB-468; assay: Synergistic antiproliferative activity against human MDA-MB-468 cells assessed as combination index at ED90 measured after 96 hrs in presence of lapatinib by celltiter-glo assay; assay type: functional
# [17] = Toxicity in human HCC70 cells xenografted CB17/icr SCID mouse at 120 mg/kg, po administered 3 times per week for 3 weeks starting 2 hrs post-lapatinib treatment and measured during compound dosing; assay type: organism-based; conditions: in vivo, 504 h
# Summary of the method: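 HCC70 cells in 50% Matrigel/PBS injected s.c. into flank of female C.B-17/ICR-scid mice; dosing began after 3 wk, groups randomized at mean tumour 0.2 cm³ (n = 5). Lapatinib 100 mg/kg p.o. in distilled water, 5 d/wk for 3 wk; MK-2206 in 30% Captisol p.o. 3×/wk for 3 wk, given 2 h after lapatinib. Body weight and physical signs monitored throughout.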
# [18] = Toxicity in human SK-OV-3 cells xenografted CB17/icr SCID mouse assessed as mortality at 60 to 120 mg/kg, po administered 3 times per week for 2 weeks starting 2 hrs post lapatinib treatment and measured during compound dosing; assay type: organism-based; conditions: in vivo, 336 h, dose 60-120 mg/kg
# Summary of the method: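 SK-OV-3 cells in 50% Matrigel/PBS injected s.c. into flank of female C.B-17/ICR-scid mice; dosing began after 3 wk, randomized at mean tumour 0.13 cm³ (n = 5). Lapatinib 100 mg/kg p.o. in distilled water 5 d/wk for 2 wk; MK-2206 in 30% Captisol p.o. days 0, 2, 4, 7, 9, 11. Body weight and physical signs monitored.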
# [19] = test system: BT-474; assay: Synergistic antiproliferative activity against human BT-474 cells assessed as combination index at ED75 measured after 72 hrs in presence of docetaxel by celltiter-glo assay; assay type: functional; summary of the method: as §2
# [20] = test system: BT-20; assay: Synergistic antiproliferative activity against human BT-20 cells assessed as combination index at ED50 measured after 72 hrs in presence of docetaxel by celltiter-glo assay; assay type: functional; summary of the method: as §2
# [21] = test system: HCC70; assay: Synergistic antiproliferative activity against human HCC70 cells assessed as combination index at ED75 measured after 72 hrs in presence of docetaxel by celltiter-glo assay; assay type: functional; summary of the method: as §2
# [22] = test system: BT-20; assay: Synergistic antiproliferative activity against human BT-20 cells assessed as combination index at ED90 measured after 72 hrs in presence of docetaxel by celltiter-glo assay; assay type: functional; summary of the method: as §2
# [23] = Toxicity in human PC-3 cells xenografted CD1 nude mouse assessed as body weight loss at 120 mg/kg, po administered 3 times per week for 2 weeks starting 24 hrs post docetaxel treatment and measured during compound dosing relative to control; assay type: organism-based; conditions: in vivo, 336 h
# Summary of the method: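 Male CD1-nude mice with s.c. PC-3 tumours (50% Matrigel/50% PBS, left flank), randomized at mean 0.2 cm³, n=5/group, treated from 25 d post-implant. Body weight monitored versus vehicle-only controls.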
# [24] = Toxicity in human NCI-H460 cells xenografted CD1 nude mouse assessed as body weight loss at 120 mg/kg, po administered 3 times per week for 2 weeks in presence of gemcitabine measured during compound dosing relative to control; assay type: organism-based; conditions: in vivo, 336 h
# Summary of the method: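 CD1-nude mice with s.c. NCI-H460 xenografts, randomized at mean 0.2 cm³, n=5/group, dosing from day 8 post-implant. Body weight compared with vehicle-only controls.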
# [25] = test system: NCI-H441; assay: Synergistic antiproliferative activity against human NCI-H441 cells assessed as combination index at ED25 to ED90 measured after 72 hrs in presence of gemcitabine by celltiter-glo assay; assay type: functional
compound,measurement,setting,value
Cl.NC1(c2ccc(-c3nc4ccn5c(=O)[nH]nc5c4cc3-c3ccccc3)cc2)CCC1,IC50,[1],5.2 µM
same,IC50,[2],14.1 µM
same,CI50,[3],0.44
same,CI50,[4],0.28
same,CI50,[5],0.46
same,CI90,[6],0.2
same,CI90,[7],0.16
same,Ratio IC50,[8],2.4
same,inhibition,[9],Active
same,inhibition,[10],Active
same,inhibition in vivo at 120 mg/kg,[11],27.7%
same,CI50,[12],0.18
same,CI50,[13],0.18
same,CI75,[14],0.18
same,CI90,[15],0.18
same,CI90,[16],0.18
same,Activity,[17],Non-Toxic
same,Activity,[18],Non-Toxic
same,CI75,[19],0.8
same,CI50,[20],1
same,CI75,[21],0.7
same,CI90,[22],0.5
same,Activity,[23],9%
same,Activity,[24],7%
same,CI,[25],0.37
